Test results from the RNAGym collection of RNA variant scans (doi:10.1126/science.aae0568).
This sample holds only a part of the variants without activity.

B1: tRNA (parent)
chain: GUUCCGUUGGCGUAAUGGUAACGCGUCUCCCUCCUAAGGAGAAGACUGCGGGUUCGAGUCCCGUACGGAACG

Variants of: B1
Experiment: yeast fitness relative to wild type (ratio to wild type); higher = fitter; tRNA-Arg(CCU), competitive growth, 37 C, YPD
How it was run: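 Genotype frequency changes were the basis for Darwinian fitness relative to wild type. The frequencies came from 100-nucleotide paired-end sequencing of gene amplicons from the start population and each end population of pooled yeast strains with tRNA-Arg(CCU) gene variants at the native locus. Competition ran in YPD at 37°C for 24 hours in six replicates, genotypes needed ≥ 100 starting reads, and estimates < 0.5 were set to 0.5.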

Variant	yeast fitness
G18C G23A G25C U35C A37G A43C C55G G68A	≤ 0.5
U16G A20U C60G	≤ 0.5
G18C C30G U32C A69U	≤ 0.5
U16C U32C	0.918
U16C U32A	0.682
G17C A20U C66A	≤ 0.5
G17A C30G G67C	≤ 0.5
U16C G51A	0.633
G18C C29U C34U	≤ 0.5
G18A U19G C60U A69C	≤ 0.5
G17A C22G U28A C31G C55A G68C	≤ 0.5
G17A C46U A65C	0.658
G18C G44A	0.604
G17A C33A	0.53
G18A A37C C55U A57G	≤ 0.5
G17A C24U C34A A40G C61U A69U	≤ 0.5
U16C G18A U28A C31A U32A A57G G67A	0.962
G17C U35A C61U	≤ 0.5
U16G C29U C31A C46U	0.716
U16G A45U G50A A69C	0.631
U16C C49G C62U	0.528
G17C G18C G44C U59A	≤ 0.5
G17C U26C C46U A65C	≤ 0.5
G18C G25C U47C	≤ 0.5

Variant	yeast fitness
G17C A20C	0.54
U16G A20G A69C	0.749
G18A A37U U47A C62U	≤ 0.5
G18C G67A A69C	≤ 0.5
U16G A36C G39C G63A A65U	≤ 0.5
G17C A37U A69C	≤ 0.5
G17U A57G A69C	≤ 0.5
U16G C34G A37C	0.706
U16C C27G G48C A65C	≤ 0.5
G17A A20G C29U C33U C60G	≤ 0.5
G17C U35G	0.554
G18C C22G G38A	≤ 0.5
U16G C62A	0.643
U16C G17C G38C C46U G58C	0.64
G18A U32C A69C	0.549
U16C C29U A36U A40C C46U	≤ 0.5
G17C C46U G68A	≤ 0.5
G18A C34A	≤ 0.5
G18C C34G A45C C66U	0.775
G18C A57U G67C	≤ 0.5
U16C C30A C31U	0.834
G17A A57G	0.906
G18C C30U U32A C34G A45C U47G A57G	0.688
G17C G48A	0.685

Variant	yeast fitness
G18A U59A	0.76
G18A C31G	0.666
G18A C31U	0.663
G18C C60U	≤ 0.5
G18C C60A	≤ 0.5
U16G C29G C46U G51C C55G	≤ 0.5
U16C U47C C60U C62A	≤ 0.5
G17A A69C	0.721
G17A A69G	0.813
U16G A20G	1
G18A C29U U35A A70U	≤ 0.5
G17C C22G C24A C62A C66U	≤ 0.5
U16C C31A G51A	≤ 0.5
G17C C24G U28A C30U A65U	≤ 0.5
G18C G52C C60U	0.591
G17C U53A C60A G67A	≤ 0.5
U16G G38C	0.653
G18A C30U C60G	≤ 0.5
G18A A40G A70C	≤ 0.5
U16C U47A G68A	≤ 0.5
G17C C46G G68A	≤ 0.5
G18C G68C	0.556
U16C G18A C34G G39A C62G	≤ 0.5
G18A C24G C66U	≤ 0.5

Variant	yeast fitness
G17C C29U	0.545
G18C G25C U28G A42G	≤ 0.5
G18A C55A C62G	≤ 0.5
G18C A20C C22U C31U C61U	≤ 0.5
G17C C46A A65C	≤ 0.5
G18A C22G C31U	0.682
G17A G25C A65U	0.625
G17A U32A U54C	≤ 0.5
U16G C66U	0.875
G17A G18C G39C A65U	≤ 0.5
G18C G23A G25C A37G A43C C55G C62G	≤ 0.5
G17A U28C A42C U47A C66U	≤ 0.5
G17A C24G C33U A37U	≤ 0.5
U16C C29U C34U A57C U64C	≤ 0.5
G18A U26C	0.648
G17A A21C A42C	≤ 0.5
G17A C30U A40U A57U	≤ 0.5
G18A A21U U32A C62G A65G	≤ 0.5
U16G C29G C49G A65U	≤ 0.5
G18C G23A G25C A37G A43C U54C C55G G68A	≤ 0.5
U16C C27G G52A C60G A69U A70C	≤ 0.5
G17A C22G C27A G63A	0.538
G17U G25A U28G G58A C66G	≤ 0.5
G17C C27U A65C	0.54

Variant	yeast fitness
G18C C34U A69C	≤ 0.5
G18A G25A C29G C34A	≤ 0.5
G18A A36G A42U	0.691
G17A C22G C33U C62A	≤ 0.5
U16G G41A A69U	0.527
G17C G23U U28A C31G A65G	≤ 0.5
U16C G48A A70U	0.798
G18A U19A C27U G67A	≤ 0.5
G18A G39U G48A C61G	≤ 0.5
U16G A20U G38A	0.538
U16C U19G C27G C34U A40U U53A A70U	0.674
G18C U26A	0.609
U16G C22A C61A	≤ 0.5
G17A C34G	0.569
U16C C27U G63A A65G	≤ 0.5
U16C G58C	1.06
U16G C66U A69C	0.728
U16G C24U C49G C55G	≤ 0.5
G18A U32C A70G	0.599
G18C C62G G67U	≤ 0.5
G18C C31G G44C G48C C66U	≤ 0.5
U16G C31G C55U C61A C66U	≤ 0.5
G17A C34U U47A G68C	≤ 0.5
G17A C29G A45G C61U	≤ 0.5

Variant	yeast fitness
U16G G68C A69G	0.556
U16G C24U C49G C66U	≤ 0.5
G18A C30U A40G G68C	≤ 0.5
G18C A42U U54A G58C	0.574
G17A U26C C61U G67A	≤ 0.5
U16C C34G C55U	≤ 0.5
G17A C22G C27A	0.579
U16G A20C G67C	≤ 0.5
G17C A42C C66U	≤ 0.5
U16C C34G A65U G67U	≤ 0.5
G17C C61G C66U	≤ 0.5
U16C C34A A37G	≤ 0.5
G18A G23C C30G A36U	≤ 0.5
G18A C31A C60A	≤ 0.5
G18A G25A A70G	0.54
G18A C24U G56A	0.674
G18A A21U A37U A42U C46A G58C U64A	≤ 0.5
U16G C34G A42G C49G C62U A69C	0.506
G17C C27G U28C A65U	≤ 0.5
G17C U19A C30U A36G A70G	≤ 0.5
G17A U19C C66U	0.665
G18A G25A C46U C55A	≤ 0.5
U16C G56A G67C	0.514
G18C A57U	0.555

Variant	yeast fitness
G17C U47G G67A A69U	0.55
G18C G50A C62A	≤ 0.5
G17C U35C C60U	≤ 0.5
G17C G58C C62U	≤ 0.5
U16G U59G	0.78
G18A U19C	0.79
G18C C61A	0.627
G18A C27U C46A	0.528
G17C A37C	0.644
U16C C30U	0.893
G18A A21C C33G A37U U64G	≤ 0.5
G17C U54A G56C	≤ 0.5
G18C C24G C46A G56C G58A	≤ 0.5
G18C U26A A45G C66G	≤ 0.5
U16C G58A U59C	0.555
G17A C22U C27A C30G	≤ 0.5
G18A A21C G23U U32A A42U G48C U64A	0.529
G18A U47C C62A	≤ 0.5
G17A C24U C31G A65U	≤ 0.5
U16C G17C C22G	0.534
G17C G38C A43C A69U	≤ 0.5
G17A C22A A45C C46U C49U	≤ 0.5
G17A A21G U28G	0.608
